This note sets out measurements from ChEMBL document CHEMBL4396915, “Synthesis of new thiazolyl-pyrazolyl-1,2,3-triazole derivatives as potential antimicrobial agents” (2019).

The test system of experiment [1] is Rhodotorula glutinis. Kind of experiment: Antifungal activity against Rhodotorula glutinis NCIM 3168 assessed as zone of inhibition at 80 ug/well incubated for 48 to 72 hrs by agar well diffusion method. In kind it is functional. The settings on record: read-out: IZ. In outline:
(§1)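 Fungi kept on potato dextrose agar slants and grown in potato dextrose broth. 500 microlitres of 48-72 h spore suspension swabbed onto Mueller Hinton agar. Compounds in DMSO loaded into 5 mm wells, with a DMSO vehicle plate and fluconazole/ravuconazole positive-control plate. Incubated 48-72 h at 30 C. Clear zone measured in mm, mean of five replicates.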
Background: In agar diffusion tests the substance spreads into inoculated agar from a disc or well.

Experiment [2] concerns Escherichia coli. Put plainly: Antibacterial activity against Escherichia coli NCIM 2574 assessed as zone of inhibition at 80 ug/well incubated for 24 to 48 hrs by agar well diffusion method. It counts as functional. The settings on record: read-out: IZ. In outline: (§2)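 Strains from NCIM kept on nutrient agar slants at 4 C and grown overnight at 37 C in nutrient broth. 500 microlitres of 24-48 h culture swabbed onto nutrient agar. Compounds in DMSO loaded into 5 mm wells, with a DMSO vehicle plate and streptomycin reference. Incubated 24-48 h at 37 C. Zone of inhibition measured in mm and averaged over 4 replicates.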

Experiment [3] concerns Candida albicans. Kind of experiment: Antifungal activity against Candida albicans NCIM 3100 assessed as zone of inhibition at 80 ug/well incubated for 48 to 72 hrs by agar well diffusion method. In kind it is functional. Conditions: read-out: IZ. In outline:
as §1

In experiment [4] the test system is Staphylococcus epidermidis. Kind of experiment: Antibacterial activity against Staphylococcus albus NCIM 2178 assessed as zone of inhibition at 80 ug/well incubated for 24 to 48 hrs by agar well diffusion method. In kind it is functional. Conditions: read-out: IZ. Put shortly: as §2
Experiment [5] deals with Aspergillus niger. Put plainly: Antifungal activity against Aspergillus niger NCIM 504 assessed as zone of inhibition at 80 ug/well incubated for 48 to 72 hrs by agar well diffusion method. It counts as functional. Conditions: for zone of inhibition at 80 µg/disc: read-out: IZ. In outline:
as §1

Experiment [6] concerns Proteus mirabilis. Put plainly: Antibacterial activity against Proteus mirabilis NCIM 2388 assessed as zone of inhibition at 80 ug/well incubated for 24 to 48 hrs by agar well diffusion method. In kind it is functional. In outline: as §2
Experiment [7] deals with Candida albicans. Put plainly: Antifungal activity against Candida albicans NCIM 3100 assessed as inhibition of fungal growth incubated for 48 to 72 hrs by broth microdilution susceptibility method. In kind it is functional. Put shortly: (§3)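 Tube micro-dilution in Sabouraud liquid medium. Stocks were made in DMSO and serially diluted twofold in broth to final […]. Tubes inoculated with organisms grown in potato dextrose broth and held 48-72 h at 30 C. MIC is the lowest concentration with no growth. DMSO and uninoculated-media controls were included, in triplicate.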
For orientation: Dilution methods test growth across graded concentrations, often in twofold steps.

Experiment [8] relates to Aspergillus niger. Put plainly: Antifungal activity against Aspergillus niger NCIM 504 assessed as inhibition of fungal growth incubated for 48 to 72 hrs by broth microdilution susceptibility method. It counts as functional. Put shortly: as §3
In experiment [9] the test system is Rhodotorula glutinis. Kind of experiment: Antifungal activity against Rhodotorula glutinis NCIM 3168 assessed as inhibition of fungal growth incubated for 48 to 72 hrs by broth microdilution susceptibility method. It counts as functional. In outline:
as §3

The test system of experiment [10] is Aspergillus niger. Kind of experiment: Inhibition of CYP51 in Aspergillus niger NCIM 504 cells assessed as decrease in ergosterol biosynthesis at 31.5 ug/ml incubated for 72 hrs by spectrophotometric analysis. In outline: (§4)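 A. niger inoculated into potato dextrose broth with compound, untreated control, shaken 72 h at 37 C. Cells centrifuged, washed and pellet wet weight taken. Saponified in 25% alcoholic KOH 1 h at 85 C, then sterols extracted into n-heptane. Extract diluted fivefold in ethanol and scanned at 240-300 nm. Ergosterol computed as % of wet weight from A281.5 and A230, in duplicate.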

Experiment [11] relates to Aspergillus niger. Put plainly: Inhibition of CYP51 in Aspergillus niger NCIM 504 cells assessed as ergosterol synthesis measured per gram wet weight at 31.5 ug/ml incubated for 72 hrs by spectrophotometric analysis (reference value: 0.0000290836%). Set-up: scale not given: the % may be the effect or the level left. Put shortly:
as §4

≈ marks a conversion by molar mass, not a printed value. Calls of active or inactive are those of the source.

On to `Cc1ccc(Cn2cc(-c3cn(-c4ccccc4)nc3-c3sc(-c4ccc(C)cc4)nc3C)nn2)cc1`, for which the zone of inhibition at 80 µg/disc in experiment [1] is 22.3 mm; in experiment [2], 10.2 mm; in [3] it was 13 mm; in experiment [4], 14.4 mm. The “inhibition zone (IZ)” value in experiment [5] and in experiment [6] was “inactive” each time. Further, the minimal inhibitory concentration (MIC) (in general, the smallest concentration in the dilution series that meets the test's criterion for growth inhibition) was 62.5 mg/L (≈ 124 µM) in [7], 31.2 mg/L (≈ 62.2 µM) in experiment [8] and 125 mg/L (≈ 249 µM) in experiment [9]. The inhibition entry in experiment [10] is “Active”. The Activity in [11] is 0%.

Turning to `Cc1ccc(-c2nc(C)c(-c3nn(-c4ccccc4)cc3-c3cn(Cc4ccc(Cl)cc4)nn3)s2)cc1`, the zone of inhibition at 80 µg/disc in experiment [1] came to 19 mm; in experiment [2], 13.6 mm; in experiment [3], 10 mm; in [4], 12 mm; in [5], 16 mm. For the same compound, the “inhibition zone (IZ)” value in experiment [6] is “inactive”. Also, in experiment [7], the MIC entry was “inactive”. The results for the MIC in experiment [8] and in [9] were 31.2 mg/L (≈ 59.7 µM) and 62.5 mg/L (≈ 119 µM), respectively. For the same compound, the inhibition entry in experiment [10] was “Active”. For the same compound, in [11], the Activity amounted to 0%.

Take `Cc1nc(-c2ccc(F)cc2)sc1-c1nn(-c2ccccc2)cc1-c1cn(Cc2ccccc2)nn1`: the zone of inhibition at 80 µg/disc in experiment [1] was found to be 16 mm; in [2], 11.8 mm; in experiment [3], 16.2 mm; in experiment [4], 12.2 mm; in [5] it was 15.8 mm. The “inhibition zone (IZ)” value in [6] was “inactive”. Moreover, the MIC in [7] is 125 mg/L (≈ 254 µM); in experiment [8] it was 31.2 mg/L (≈ 63.4 µM); in experiment [9], 62.5 mg/L (≈ 127 µM). In addition, the inhibition entry in experiment [10] is “Active”. Besides, the Activity in experiment [11] amounted to 0%.

With `Cc1ccc(Cn2cc(-c3cn(-c4ccccc4)nc3-c3sc(-c4ccc(F)cc4)nc3C)nn2)cc1`, the zone of inhibition at 80 µg/disc turned out to be 16.2 mm in experiment [1]; 9.6 mm in experiment [2]; 12.2 mm in experiment [3]; 13.7 mm in experiment [4]; 13 mm in experiment [5]. For the same compound, the “inhibition zone (IZ)” value in [6] was “inactive”. Further, the MIC entry in experiment [7] is “inactive”. Further, the MIC turned out to be 31.2 mg/L (≈ 61.7 µM) in experiment [8] and 62.5 mg/L (≈ 123 µM) in [9]. Besides, the inhibition result in [10] was “Active”. The Activity in [11] is 0%.

On to `Cc1nc(-c2ccc(F)cc2)sc1-c1nn(-c2ccccc2)cc1-c1cn(Cc2ccc(F)cc2)nn1`, for which the zone of inhibition at 80 µg/disc in experiment [1] turned out to be 13.3 mm; in [2], 12.2 mm; in [3] it was 12.8 mm; in [4] it was 11.8 mm; in [5] it was 11 mm. Further, the “inhibition zone (IZ)” value in experiment [6] is “inactive”. Also, the MIC in [7] was determined as 125 mg/L (≈ 245 µM); in [8], 31.2 mg/L (≈ 61.2 µM); in experiment [9], 62.5 mg/L (≈ 122 µM). In addition, the inhibition entry in experiment [10] was “Active”. Also, in experiment [11], the Activity was determined as 0%.
